Assay outcomes as filed in PubChem.
KCNK9 inh-1 = KCNK9 potassium channel inhibitors, primary screen, HEK293 cells, thallium flux; B-score at 10 µM; FluxOR thallium flux fluorescence; active compounds read low; Potassium channel subfamily K member 9 (Homo sapiens), Q9NPC2; 1.2% of 310,000 active;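 active means ratio B-score over 3 SD below the library mean, with starting fluorescence within 5 SD of its mean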;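 further: negative B-score means less thallium flux so channel inhibition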
hERG protect = hERG rescue from dofetilide block, primary screen, cell-based, CHO-hERG, FluxOR thallium flux, dofetilide IC70 | Voltage-gated inwardly rectifying potassium channel KCNH2 (Homo sapiens), Q12809 | dofetilide IC70 present | activation (rescue from dofetilide block), less the hit threshold, % at 10 µM | 0.51% of 310,000 active | AID 1511, 2009;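 active means activation above the mean of controls blocked by dofetilide plus 5 SD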;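 further: thallium influx through hERG after potassium depolarization seen as dye fluorescence rise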
KCNQ1 act = potentiators or activators of KCNQ1 channel, primary screen, cell-based, thallium flux, high-throughput; CHO-K1 KCNQ1, thallium flux FluxOR fluorescence; active compounds read high; B-score at 10 µM; 0.35% of 310,000 active;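 active means fluorescence ratio B-score, a plate-corrected score, at least three library SD, with initial intensity B-score within 5 SD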
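Assay system: CHO-K1 cells stably expressing KCNQ1; Medium: assay buffer with matched DMSO; Also added: K+/Tl+ depolarizing stimulus; Dosing: single dose; Timing: dye 90 min, compound 20 min, room temperature; Measured by: kinetic FluxOR thallium fluorescence, 10-s 1-Hz baseline, 110-s post-stimulus read; Read-out: peak-minus-minimum fluorescence over initial fluorescence, negative-control normalized, B-scored.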
KCNQ1 block = inhibitors of human KCNQ1 channel, primary screen, cell-based, thallium flux, high-throughput; 1.3% of 310,000 active; AID 2642, 2010; B-score at 10 µM; CHO-K1 KCNQ1, FluxOR thallium flux fluorescence; active compounds read high; Potassium voltage-gated channel subfamily KQT member 1 (Homo sapiens), P51787;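 active means compounds whose thallium flux B-score, printed positive for inhibition, exceeds three library SD while starting fluorescence stays within three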;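 further: channel opened by potassium depolarization with thallium stimulus after 20 min compound exposure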
Kir21 inh = inhibitors of mouse Kir2.1 inward-rectifier potassium channel. Inward rectifier potassium channel 2 (Mus musculus), P35561. HEK293-Kir2.1, FluxOR thallium flux fluorescence; active compounds read low. B-score at 10 µM. 0.85% of 310,000 active;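 active means fluorescence ratio B-score at or below minus 3 SD of library scores, with starting-brightness B-score within 2 SD, cut at about -4.2 in these data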;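 further: channel flux triggered by added potassium and thallium sulfate stimulus; B-score of peak minus minimum fluorescence over baseline after thallium stimulus; more negative B-score means stronger Kir2.1 block with less thallium influx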
KCNK3 block = human KCNK3 channel inhibitors, primary screen, CHO cells, FluxOR thallium flux, B-score; FluxOR fluorescence; active compounds read low; B-score at 10 µM; Potassium channel subfamily K member 3 (Homo sapiens), O14649; 0.84% of 340,000 active;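 active means B-score under library mean minus 4 SD, starting fluorescence ratio at most library mean plus 5 SD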;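 further: more negative B-score means stronger inhibition of thallium flux through KCNK3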
Target sequence (O14649 whole entry, looked up): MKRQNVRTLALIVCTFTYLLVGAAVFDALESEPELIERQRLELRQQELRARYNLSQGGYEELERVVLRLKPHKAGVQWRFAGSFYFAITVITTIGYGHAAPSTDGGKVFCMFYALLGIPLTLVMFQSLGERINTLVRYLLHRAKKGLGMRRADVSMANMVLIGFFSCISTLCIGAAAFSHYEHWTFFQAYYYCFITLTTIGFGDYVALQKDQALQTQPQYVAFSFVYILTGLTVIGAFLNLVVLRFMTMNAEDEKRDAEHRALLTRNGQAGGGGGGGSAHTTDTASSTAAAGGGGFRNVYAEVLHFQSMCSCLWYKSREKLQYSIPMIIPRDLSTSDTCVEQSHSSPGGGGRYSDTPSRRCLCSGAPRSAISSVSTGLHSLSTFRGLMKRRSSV
hERG ctr = hERG channel inhibition, counter-screen for Kir2.1 inhibitor project, cell-based, thallium flux. shares compounds with Kir21 inh. hERG-expressing cells. inhibition, % at 10 µM. 20% of 320 active;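 further: host cells are CHO cells stably expressing hERG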
KCNK9 inh-2 = KCNK9 channel inhibition, selectivity assay for Kir2.1 inhibitor project, cell-based; shares compounds with Kir21 inh; KCNK9-expressing cells, ion flux inhibition; inhibition, % at 10 µM; 5% of 320 active
Kir21 ephys inh = mouse Kir2.1 channel blockers, Kir2.1 inhibitor project, cell-based, secondary, automated electrophysiology | Kir2.1 cells, automated patch-clamp current inhibition | inhibition, % at 25 µM | shares compounds with Kir21 inh | AID 463252, 2010 | 71% of 320 active
Large screens that a line does not name were inactive (follow-up assays come after a bar, where shown). The list is not random: actives were taken first. Their share in the collection is about 3.7%. Unless noted, how the calls were made is not given here.

CSc1cccc(NC(=O)CNS(=O)(=O)c2ccccc2)c1	none
O=c1c2c3nc4ccccc4nc3n(Cc3ccccc3)c2ncn1Cc1ccco1	none (no result: KCNK9 inh-1, hERG protect, KCNQ1 act, KCNQ1 block, Kir21 inh)
O=C(c1ccccc1)c1ccc(OCC(O)CNCc2ccc(F)cc2)cc1 (centres undefined)	Kir21 inh -9.22 | hERG ctr 60.0% | KCNK9 inh-2 inactive | Kir21 ephys inh 64.9%
O=C(COc1ccccc1CNCc1ccccc1)Nc1ccccc1	Kir21 inh -10.3 | hERG ctr 49.0% | KCNK9 inh-2 inactive | Kir21 ephys inh 42.7%
Cc1c(Br)cc(C(=O)OC2CCN(C)CC2)c(C)c1C	Kir21 inh -10.1 | hERG ctr inactive | KCNK9 inh-2 inactive | Kir21 ephys inh 45.4%
O=C(NC(=S)Nc1ccc(Br)c(Cl)c1)C1CC1	none
COC(=O)C(C)n1cnc2c(nnn2-c2ccccc2)c1=O (centres undefined)	none
CCCCCCCn1c(=N)n(CC(O)c2ccco2)c2ccccc21 (centres undefined)	Kir21 inh -5.91 | hERG ctr 70.0% | KCNK9 inh-2 inactive | Kir21 ephys inh inactive
CSc1ccc(CN2CCC(CO)(CCOc3ccccc3)CC2)cc1	Kir21 inh -5.84 | hERG ctr 73.0% | KCNK9 inh-2 inactive | Kir21 ephys inh 7.3%
CC(C)(C)OC(=O)NCCc1nnc(SCc2ccc(Cl)cc2Cl)o1	Kir21 inh -8.94 | hERG ctr inactive | KCNK9 inh-2 inactive | Kir21 ephys inh 47.7%
O=C(c1ccc([N+](=O)[O-])cc1)N1CCN(C(=O)C2CCCCC2)CC1	none
CN(C)CCCOc1ccc(C(C)(C)c2ccccc2)cc1	Kir21 inh -6.58 | hERG ctr inactive | KCNK9 inh-2 inactive | Kir21 ephys inh 39.2%
CC(C(=O)Nc1ccc(F)c(F)c1F)N(C)CCOc1ccccc1 (centres undefined)	none
CCOC(=O)C1(CC2CC2)CCN(Cc2cnc(-c3ccc(OC)cc3)nc2)CC1	none
COCC(CN1CCN(C2=NS(=O)(=O)c3ccccc32)CC1)OC(=O)c1ccccc1 (centres undefined)	none
Cc1ccc(NC(=O)c2ccc(Cn3cc(Cl)cn3)o2)c(C)c1	Kir21 inh -10 | hERG ctr inactive | KCNK9 inh-2 inactive | Kir21 ephys inh 50.6%
Cc1ccc(Cl)cc1-n1ncc2c(NNC(=O)c3ccco3)ncnc21	none
CCN(Cc1ccc(C#CCCO)cc1)CC1CCCN(CCc2cccc(F)c2)C1 (centres undefined)	Kir21 inh -6.7 | hERG ctr 55.0% | KCNK9 inh-2 inactive | Kir21 ephys inh 13.7%
CC(C)CN(C(=O)COC(=O)CNC(=O)c1sc2ccccc2c1Cl)C1CCS(=O)(=O)C1 (centres undefined)	none | hERG ctr inactive | KCNK9 inh-2 inactive | Kir21 ephys inh inactive
N#Cc1c(N2CCCC2)nc(N)c2c(N)nc(N3CCCC3)cc12	none
CN(CC(=O)Nc1ccc(Cl)c(C(F)(F)F)c1)C(=O)CCCNC(=O)c1ccc(Cl)cc1	none (no result: KCNK9 inh-1, hERG protect, KCNQ1 act, KCNQ1 block, Kir21 inh)
O=C(O)c1ccc(CSc2nnc(-c3ccccc3Br)o2)cc1	none
COc1ccc(NC(=O)c2cn(-c3ccccc3)nc2-c2ccncc2)cc1	hERG protect 25
O=C1Nc2cc(C(=O)NCCCN3CCOCC3)ccc2S/C1=C/c1cccc(Cl)c1	none
O=C(CSc1n[nH]c(=O)[nH]c1=O)Nc1ccc(SC(F)F)cc1	none (no result: KCNK9 inh-1, hERG protect, KCNQ1 act, KCNQ1 block, Kir21 inh)
Cc1c(Cl)cccc1Nc1nc(NCCO)c2ccccc2n1	Kir21 inh -9.54 | hERG ctr inactive | KCNK9 inh-2 inactive | Kir21 ephys inh 31.1%
CCCN(CCC)S(=O)(=O)c1ccc(Cl)c(OC)c1	Kir21 inh -6.22 | hERG ctr inactive | KCNK9 inh-2 inactive | Kir21 ephys inh 32.3%
CNC(=S)Nc1ccc(C)cc1	none
CCCCCCCn1c(=N)n(CC(=O)c2ccco2)c2ccccc21	Kir21 inh -10.2 | hERG ctr 67.0% | KCNK9 inh-2 inactive | Kir21 ephys inh 6.9%
CCc1cc(-c2n[nH]c(C)c2-c2nc(C)cs2)c(O)cc1OC	Kir21 inh -11.2 | hERG ctr inactive | KCNK9 inh-2 inactive | Kir21 ephys inh 6.3%
CCCNC(=S)Nc1cccc(C(F)(F)F)c1	none
CCN(Cc1ccccc1)S(=O)(=O)c1ccc2c(c1)NC(=O)CS2	Kir21 inh -5.75 | hERG ctr inactive | KCNK9 inh-2 inactive | Kir21 ephys inh inactive
COc1cccc(OC)c1OCCOc1ccccc1OC(C)C	Kir21 inh -11.1 | hERG ctr inactive | KCNK9 inh-2 inactive | Kir21 ephys inh 42.5%
Cc1ccc2nc(N3CCN(CCO)CC3)nc(-c3ccccc3)c2c1	Kir21 inh -7 | hERG ctr 60.0% | KCNK9 inh-2 inactive | Kir21 ephys inh 16.0%
Cc1ccccc1Cn1c(=N)n(CC(O)c2ccco2)c2ccccc21 (centres undefined)	Kir21 inh -5.93 | hERG ctr 50.0% | KCNK9 inh-2 inactive | Kir21 ephys inh inactive
COc1cc2c(cc1NC(=O)CSc1ccc(Cl)cc1)oc1ccccc12	none
CCCCOc1c(Br)cc(/C=N/O)cc1OCC	Kir21 inh -7.3 | hERG ctr inactive | KCNK9 inh-2 inactive | Kir21 ephys inh 11.1%
CN(Cc1ccccc1)C(=O)COC(=O)CN1C(=O)c2ccccc2C1=O	none (no result: KCNK9 inh-1, hERG protect, KCNQ1 act, KCNQ1 block, Kir21 inh)
CC(CCc1ccccc1)NC(=O)CN(C)Cc1ccccc1F (centres undefined)	none
COC(=O)c1c(NC(C)=O)csc1C	none
CN(C)c1ccc(NC(=O)Nc2cccc(Cl)c2)cc1	none
COC(=O)c1cccc(N(CC(=O)NC2CCCC2)C(=O)CCC(=O)Nc2cc(C)on2)c1	none
